Active and inactive are the calls of the source. The rule behind the calls is not given here.
How the values were obtained:
Rattus norvegicus [1] = assay: Antitussive activity in ip dosed Sprague-Dawley rat assessed as reduction in number of capsaicin-induced coughs; format: functional
[2] = target: Delta-type opioid receptor (Homo sapiens) (UniProt P41143); assay: Agonist activity at human delta opioid receptor expressed in CHO cells assessed as stimulation of [35S]GTPgammaS binding at 1 uM relative to DPDPE; format: functional, cell-based
Delta-type opioid receptor (Homo sapiens), sequence (P41143 whole entry): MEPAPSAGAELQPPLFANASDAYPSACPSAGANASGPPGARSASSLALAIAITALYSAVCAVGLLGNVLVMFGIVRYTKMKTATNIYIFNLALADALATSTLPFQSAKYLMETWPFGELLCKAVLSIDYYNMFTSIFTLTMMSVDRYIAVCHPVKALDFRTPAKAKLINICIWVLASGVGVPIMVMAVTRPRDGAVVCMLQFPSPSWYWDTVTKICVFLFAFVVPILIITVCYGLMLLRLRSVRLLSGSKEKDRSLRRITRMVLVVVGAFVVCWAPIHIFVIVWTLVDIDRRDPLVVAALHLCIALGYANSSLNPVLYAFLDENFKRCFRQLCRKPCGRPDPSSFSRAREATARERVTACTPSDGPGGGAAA
How it was run: (§1)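 Compound was preincubated 20 min at 30 °C, then 60 min with SPA beads. 0.3 nM [35S]GTPγS was added for 30 min.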

Cavia porcellus [3] = organism: Cavia porcellus; assay: Selectivity for delta opioid receptor over kappa opioid receptor in Hartley guinea pig brain membrane; format: cell membranes
[4] = target: Kappa-type opioid receptor (Homo sapiens) (UniProt P41145); assay: Agonist activity at human kappa opioid receptor expressed in HEK293 cells assessed as stimulation of [35S]GTPgammaS binding at 1 uM relative to U69,593; format: functional, cell-based; how it was run: as §1
Kappa-type opioid receptor (Homo sapiens), sequence (P41145 whole entry): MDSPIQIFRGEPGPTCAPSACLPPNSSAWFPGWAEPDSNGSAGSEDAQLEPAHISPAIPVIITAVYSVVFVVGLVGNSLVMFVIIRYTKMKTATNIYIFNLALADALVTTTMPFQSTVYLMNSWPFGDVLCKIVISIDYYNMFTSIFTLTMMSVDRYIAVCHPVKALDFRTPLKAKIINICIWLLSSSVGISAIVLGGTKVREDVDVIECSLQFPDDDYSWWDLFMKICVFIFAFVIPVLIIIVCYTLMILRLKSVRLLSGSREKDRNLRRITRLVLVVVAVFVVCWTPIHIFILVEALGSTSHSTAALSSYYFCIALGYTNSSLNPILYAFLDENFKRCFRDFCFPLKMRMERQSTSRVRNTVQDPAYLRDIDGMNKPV

[5] = target: T1, Kappa-type opioid receptor (Cavia porcellus, UniProt P41144); assay: Displacement of […] from kappa opioid receptor in Hartley guinea pig brain membrane; format: cell membranes
T1 sequence (P41144 whole entry): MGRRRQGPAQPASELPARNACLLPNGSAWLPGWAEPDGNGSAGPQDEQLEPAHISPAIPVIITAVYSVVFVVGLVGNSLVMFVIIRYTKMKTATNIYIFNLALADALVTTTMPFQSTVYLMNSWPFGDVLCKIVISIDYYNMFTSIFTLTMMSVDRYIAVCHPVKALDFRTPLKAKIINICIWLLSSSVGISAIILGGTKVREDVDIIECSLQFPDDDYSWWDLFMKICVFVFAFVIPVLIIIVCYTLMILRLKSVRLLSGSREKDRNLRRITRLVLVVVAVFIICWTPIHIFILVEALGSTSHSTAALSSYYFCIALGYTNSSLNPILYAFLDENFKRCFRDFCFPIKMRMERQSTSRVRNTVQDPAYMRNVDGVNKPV

[6] = target: T2, Delta-type opioid receptor (Mus musculus, UniProt P32300); assay: Antagonist activity at delta opioid receptor in electrically-induced ddY mouse vas deferens assessed as effect on DPDPE-induced inhibition of electrically-stimulated contraction at 10 uM; format: functional, tissue-based; details: read-out: pA2 (converted)
T2 sequence (P32300 whole entry): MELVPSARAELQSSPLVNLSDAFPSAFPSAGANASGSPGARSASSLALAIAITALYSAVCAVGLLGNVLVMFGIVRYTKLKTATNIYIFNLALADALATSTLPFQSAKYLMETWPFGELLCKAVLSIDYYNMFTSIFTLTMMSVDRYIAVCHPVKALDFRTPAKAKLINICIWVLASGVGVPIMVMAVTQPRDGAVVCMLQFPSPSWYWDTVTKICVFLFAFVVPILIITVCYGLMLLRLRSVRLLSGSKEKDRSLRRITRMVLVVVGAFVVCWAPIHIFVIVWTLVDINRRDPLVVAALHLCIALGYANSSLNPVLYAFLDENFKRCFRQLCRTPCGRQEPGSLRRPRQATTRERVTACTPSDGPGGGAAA
How it was run: (§2)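 Vas deferens from male ddy mice was mounted in a Magnus tube at 37 °C in Krebs-Henseleit gassed with 95% O2/5% CO2 and electrically stimulated. Antagonist was added 20 min before cumulative agonist: DPDPE (δ), U-50,488H (κ) or morphine (µ). Dose ratio is the agonist IC50 with versus without antagonist, as mean of N=4. pA2 = −log([B]/(dose ratio − 1)).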

[7] = Displacement of [3H]NTI from delta opioid receptor in Hartley guinea pig brain membrane; format: cell membranes, Cavia porcellus
How it was run: (§3)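 Brains from 4-week male Hartley guinea pigs were split into forebrain (µ, δ) and cerebellum (κ). Membranes were homogenised in 50 mM Tris-HCl pH 7.4 and held 1 h at 4 °C to remove endogenous ligands.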

Mu-type opioid receptor [8] = target: T3, Mu-type opioid receptor (Cavia porcellus, UniProt P97266); assay: Displacement of [3H]DAMGO from mu opioid receptor in Hartley guinea pig brain membrane; format: cell membranes; how it was run: as §3
T3 sequence (P97266 whole entry): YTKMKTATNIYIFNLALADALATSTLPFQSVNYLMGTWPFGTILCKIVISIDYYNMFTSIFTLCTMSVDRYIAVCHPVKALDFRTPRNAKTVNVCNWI

[9] = target: T4, Kappa-type opioid receptor (Mus musculus, UniProt P33534); assay: Antagonist activity at kappa opioid receptor in electrically-induced ddY mouse vas deferens assessed as effect on U50,488H-induced inhibition of electrically-stimulated contraction at 10 uM; format: functional, tissue-based; details: read-out: pA2 (converted); how it was run: as §2
T4 sequence (P33534 whole entry): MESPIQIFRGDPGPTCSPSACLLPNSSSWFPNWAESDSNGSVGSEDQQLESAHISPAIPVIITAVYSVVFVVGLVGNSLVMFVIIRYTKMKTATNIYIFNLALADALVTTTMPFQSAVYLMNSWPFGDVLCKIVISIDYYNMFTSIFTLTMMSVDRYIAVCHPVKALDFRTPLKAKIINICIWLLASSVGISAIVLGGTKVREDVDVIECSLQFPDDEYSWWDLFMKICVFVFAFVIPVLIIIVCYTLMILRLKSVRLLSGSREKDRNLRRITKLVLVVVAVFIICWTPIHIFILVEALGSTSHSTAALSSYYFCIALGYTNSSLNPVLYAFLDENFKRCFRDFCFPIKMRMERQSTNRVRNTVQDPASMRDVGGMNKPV

[10] = target: Mu-type opioid receptor (Homo sapiens) (UniProt P35372); assay: Agonist activity at human mu opioid receptor expressed in CHO cells assessed as stimulation of [35S]GTPgammaS binding at 1 uM relative to DAMGO; format: functional, cell-based; how it was run: as §1
Mu-type opioid receptor (Homo sapiens), sequence (P35372 whole entry): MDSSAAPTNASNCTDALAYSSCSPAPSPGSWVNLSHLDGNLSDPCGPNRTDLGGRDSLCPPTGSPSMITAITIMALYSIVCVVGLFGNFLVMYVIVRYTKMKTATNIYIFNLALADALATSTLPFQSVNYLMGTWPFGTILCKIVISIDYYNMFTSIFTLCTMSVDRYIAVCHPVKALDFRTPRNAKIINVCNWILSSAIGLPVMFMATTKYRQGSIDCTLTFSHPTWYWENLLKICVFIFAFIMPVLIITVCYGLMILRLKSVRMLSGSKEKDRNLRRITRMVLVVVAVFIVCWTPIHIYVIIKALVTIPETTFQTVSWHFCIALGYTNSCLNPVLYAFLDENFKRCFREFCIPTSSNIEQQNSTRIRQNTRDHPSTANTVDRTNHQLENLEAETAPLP

Cavia porcellus [11] = organism: Cavia porcellus; assay: Selectivity for delta opioid receptor over mu opioid receptor in Hartley guinea pig brain membrane; format: cell membranes
[12] = target: T4, Kappa-type opioid receptor; assay: Antagonist activity at kappa opioid receptor in electrically-induced ddY mouse vas deferens assessed as effect on U50,488H-induced inhibition of electrically-stimulated contraction at 30 uM; format: functional, tissue-based; details: read-out: pA2 (converted); how it was run: as §2
Mu-type opioid receptor [13] = target: T5, Mu-type opioid receptor (Mus musculus, UniProt P42866); assay: Antagonist activity at mu opioid receptor in electrically-induced ddY mouse vas deferens assessed as effect on morphine-induced inhibition of electrically-stimulated contraction at 30 uM; format: functional, tissue-based; details: read-out: pA2 (converted); how it was run: as §2
T5 sequence (P42866 whole entry): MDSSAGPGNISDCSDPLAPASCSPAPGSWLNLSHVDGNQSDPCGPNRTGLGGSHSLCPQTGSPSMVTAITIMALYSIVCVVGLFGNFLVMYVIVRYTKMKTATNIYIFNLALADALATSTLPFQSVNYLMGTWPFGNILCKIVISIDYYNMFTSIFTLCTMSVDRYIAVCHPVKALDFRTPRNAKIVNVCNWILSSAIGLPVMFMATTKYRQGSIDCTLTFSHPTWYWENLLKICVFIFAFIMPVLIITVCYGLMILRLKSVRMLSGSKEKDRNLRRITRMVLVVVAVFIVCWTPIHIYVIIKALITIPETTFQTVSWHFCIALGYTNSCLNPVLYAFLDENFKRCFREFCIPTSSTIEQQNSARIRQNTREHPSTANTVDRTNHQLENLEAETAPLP

[14] = target: T2, Delta-type opioid receptor; assay: Antagonist activity at delta opioid receptor in electrically-induced ddY mouse vas deferens assessed as effect on DPDPE-induced inhibition of electrically-stimulated contraction at 30 uM; format: functional, tissue-based; details: read-out: pA2 (converted); how it was run: as §2
[15] = target: T1, Kappa-type opioid receptor; assay: Binding affinity to guinea pig kappa opioid receptor; how it was run: as §3
Mu-type opioid receptor [16] = target: T3, Mu-type opioid receptor; assay: Binding affinity to guinea pig mu opioid receptor; how it was run: as §3
[17] = Binding affinity to guinea pig delta opioid receptor; set-up: species or system Cavia porcellus; how it was run: as §3
Rattus norvegicus [18] = assay: Antitussive activity in po dosed Sprague-Dawley rat assessed as reduction in number of capsaicin-induced coughs; format: functional
[19] = target: T2, Delta-type opioid receptor; assay: Antagonist activity at delta opioid receptor in electrically-induced ddY mouse vas deferens assessed as effect on DPDPE-induced inhibition of electrically-stimulated contraction at 100 uM; format: functional, tissue-based; details: read-out: pA2 (converted); how it was run: as §2
[20] = target: T4, Kappa-type opioid receptor; assay: Antagonist activity at kappa opioid receptor in electrically-induced ddY mouse vas deferens assessed as effect on U50,488H-induced inhibition of electrically-stimulated contraction at 100 uM; format: functional, tissue-based; details: read-out: pA2 (converted); how it was run: as §2
Rattus norvegicus [21] = assay: Effect on Sprague-Dawley rat capsaicin-induced cough nodel assessed as increase in number of coughs at 10 mg/kg, sc; format: functional, organism-based; set-up: dose 10 mg/kg
Mu-type opioid receptor [22] = target: T5, Mu-type opioid receptor; assay: Antagonist activity at mu opioid receptor in electrically-induced ddY mouse vas deferens assessed as effect on […]-induced inhibition of electrically-stimulated contraction at 10 uM; format: functional, tissue-based; details: read-out: pA2 (converted)

## CCCn1c2c(c3ccccc31)C[C@@]1(O)[C@H]3Cc4ccc(OC)c5c4[C@@]1(CCN3CC1CC1)[C@H]2O5
Rattus norvegicus [1]
  ED50: 0.0148 mg/kg

## COc1ccc2c3c1O[C@H]1c4c(c5cccc6c5n4CCCC6)C[C@@]4(O)[C@@H](C2)N(CC2CC2)CC[C@]314
[2]
  Activity: 45%
Cavia porcellus [3]
  Selectivity ratio: 12
[4]
  Activity: 11%
[5]
  Ki: 3340 nM
[6]
  Kb: 295 nM
[7]
  Ki: 274 nM
Mu-type opioid receptor [8]
  Ki: > 3670 nM
[9]
  Kb: 17 nM
[10]
  Activity: -1%
Cavia porcellus [11]
  Selectivity ratio: > 13

## CCn1c2c(c3cccc(C)c31)C[C@@]1(O)[C@H]3Cc4ccc(OC)c5c4[C@@]1(CCN3CC1CC1)[C@H]2O5
[2]
  Activity: 47%
Cavia porcellus [3]
  Selectivity ratio: 21
[4]
  Activity: 21%
[5]
  Ki: 4650 nM
[7]
  Ki: 218 nM
Mu-type opioid receptor [8]
  Ki: > 3670 nM
Rattus norvegicus [1]
  ED50: 0.00179 mg/kg
[10]
  Activity: 1%
Cavia porcellus [11]
  Selectivity ratio: > 17

## Cn1c2c(c3ccccc31)C[C@@]1(O)[C@H]3Cc4ccc(O)c5c4[C@@]1(CCN3CC1CC1)[C@H]2O5
Rattus norvegicus [1]
  ED50: 0.204 mg/kg

## Oc1ccc2c3c1O[C@H]1c4c(c5cccc6c5n4CCC6)C[C@@]4(O)[C@@H](C2)N(CC2CC2)CC[C@]314
[2]
  Activity: -2%
Cavia porcellus [3]
  Selectivity ratio: 22
[4]
  Activity: 26%
[12]
  Kb: 27.5 nM
Mu-type opioid receptor [13]
  Kb: 12.6 nM
[5]
  Ki: 15.1 nM
[14]
  Kb: 0.794 nM
[7]
  Ki: 0.673 nM
Mu-type opioid receptor [8]
  Ki: 60.6 nM
[10]
  Activity: 1%
Cavia porcellus [11]
  Selectivity ratio: 90

## COc1ccc2c3c1O[C@H]1c4[nH]c5ccccc5c4C[C@@]4(O)[C@@H](C2)N(CC2CC2)CC[C@]314
[15]
  Ki: 3910 nM
Mu-type opioid receptor [16]
  Ki: 2510 nM
[17]
  Ki: 6.57 nM

## COc1ccc2c3c1O[C@H]1c4c(c5cccc(C)c5n4C)C[C@@]4(O)[C@@H](C2)N(CC2CC2)CC[C@]314
Rattus norvegicus [1]
  ED50: 0.00635 mg/kg

## Oc1ccc2c3c1O[C@H]1c4[nH]c5ccccc5c4C[C@@]4(O)[C@@H](C2)N(CC2CC2)CC[C@]314 [NALTRINDOLE]
[2]
  Activity: -3%
Mu-type opioid receptor [16]
  Ki: 27 nM
Cavia porcellus [3]
  Selectivity ratio: 55
[4]
  Activity: 12%
[5]
  Ki: 7.44 nM
[17]
  Ki: 0.217 nM
[7]
  Ki: 0.135 nM
Mu-type opioid receptor [8]
  Ki: 12.7 nM
[10]
  Activity: 5%
Cavia porcellus [11]
  Selectivity ratio: 94
Rattus norvegicus [18]
  ED50: 1.83 mg/kg

## Oc1ccc2c3c1O[C@H]1c4c(c5cccc6c5n4CC6)C[C@@]4(O)[C@@H](C2)N(CC2CC2)CC[C@]314
[2]
  Activity: 26%
Cavia porcellus [3]
  Selectivity ratio: 27
[4]
  Activity: 3%
[12]
  Kb: 7.94 nM
Mu-type opioid receptor [13]
  Kb: 15.8 nM
[5]
  Ki: 7.99 nM
[7]
  Ki: 0.295 nM
Mu-type opioid receptor [8]
  Ki: 23.2 nM
[10]
  Activity: 0%
Cavia porcellus [11]
  Selectivity ratio: 79

## Oc1ccc2c3c1O[C@H]1c4[nH]c5c6c(ccc5c4C[C@@]4(O)[C@@H](C2)N(CC2CC2)CC[C@]314)CCCC6
[2]
  Activity: 19%
Cavia porcellus [3]
  Selectivity ratio: 8.2
[4]
  Activity: 33%
[19]
  Kb: 23.4 nM
[5]
  Ki: 52 nM
[7]
  Ki: 6.32 nM
Mu-type opioid receptor [8]
  Ki: 200 nM
[20]
  Kb: 1660 nM
[10]
  Activity: -1%
Cavia porcellus [11]
  Selectivity ratio: 32

## COc1ccc2c3c1O[C@H]1c4c(c5cccc6c5n4CCC6)C[C@@]4(O)[C@@H](C2)N(CC2CC2)CC[C@]314.CS(=O)(=O)O
[2]
  Activity: 47%
Cavia porcellus [3]
  Selectivity ratio: 42
[4]
  Activity: 8%
[5]
  Ki: 3290 nM
[7]
  Ki: 79 nM
Mu-type opioid receptor [8]
  Ki: > 3670 nM
[20]
  Kb: 67.6 nM
[10]
  Activity: -1%
Cavia porcellus [11]
  Selectivity ratio: > 46
Rattus norvegicus [18]
  ED50: 0.0064 mg/kg

## CN1CC[C@]2(c3cccc(O)c3)Cc3nc4ccccc4cc3C[C@H]2C1 (relative stereo)
Rattus norvegicus [21]
  Activity: Active

## Oc1ccc2c3c1O[C@H]1c4c(c5cccc6c5n4CCCC6)C[C@@]4(O)[C@@H](C2)N(CC2CC2)CC[C@]314
Mu-type opioid receptor [22]
  Kb: 18.2 nM
[2]
  Activity: 20%
Cavia porcellus [3]
  Selectivity ratio: 18
[4]
  Activity: 32%
[5]
  Ki: 40 nM
[7]
  Ki: 2.26 nM
Mu-type opioid receptor [8]
  Ki: 113 nM
[9]
  Kb: 51.3 nM
Rattus norvegicus [1]
  ED50: 0.0123 mg/kg
[10]
  Activity: -1%
Cavia porcellus [11]
  Selectivity ratio: 50

Reference: ChEMBL document CHEMBL1155897, “Structure-antitussive activity relationships of naltrindole derivatives. Identification of novel and potent antitussive agents” (J Med Chem, 2008)
